Results: ChEMBL document CHEMBL1157042, “Triazole incorporated thiazoles as a new class of anticonvulsants: design, synthesis and in vivo screening” (Eur J Med Chem, 2010)
The source made the active and inactive calls.

What was measured:
Mus musculus [1] = experiment: Anticonvulsant activity in ip dosed Swiss albino mouse assessed as inhibition of maximum electric shock-induced motor impairment after 4 hrs; assay type: functional; conditions: read-out: MED
Mus musculus [2] = experiment: Neurotoxicity in Swiss albino mouse at 300 mg/kg, ip after 0.5 hrs; assay type: toxicity, organism-based; parameters: dose 300 mg/kg, route intraperitoneal; conditions: in vivo
Mus musculus [3] = experiment: Anticonvulsant activity in ip dosed Swiss albino mouse assessed as inhibition of maximum electric shock-induced motor impairment after 0.5 hrs; assay type: functional; conditions: read-out: MED
Mus musculus [4] = experiment: Anticonvulsant activity in Swiss albino mouse assessed as inhibition of PTZ-induced motor impairment at 300 mg/kg, ip after 4 hrs; assay type: functional, organism-based; parameters: dose 300 mg/kg
How it was run: (§1)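 Albino mice of either sex (25–30 g), 6 per group. Test compound was given i.p. in polyethylene glycol at 30, 100 or 300 mg/kg, and subcutaneous pentylenetetrazole challenge followed 0.5 h or 4.0 h later. Activity was scored as protection in half or more of the mice.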

Mus musculus [5] = experiment: Anticonvulsant activity in Swiss albino mouse assessed as inhibition of PTZ-induced motor impairment at 300 mg/kg, ip after 0.5 hrs; assay type: functional, organism-based; parameters: dose 300 mg/kg; how it was run: as §1
[6] = Neurotoxicity in ip dosed Swiss albino mouse after 4 hrs; assay type: toxicity, organism-based; conditions: in vivo
How it was run: (§2)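 Albino mice of either sex (25–30 g), 6 per group, received i.p. doses of 30, 100 and 300 mg/kg in polyethylene glycol. Trained mice were tested on the rotorod at 0.5 h and 4.0 h. Neurotoxicity was failure to keep balance on the rod for at least 1 min in each trial. The value recorded is the minimum dose affecting half or more of the mice.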

Mus musculus [7] = experiment: Neurotoxicity in Swiss albino mouse at 300 mg/kg, ip after 4 hrs; assay type: toxicity, organism-based; parameters: dose 300 mg/kg, route intraperitoneal; conditions: in vivo
[8] = Neurotoxicity in ip dosed Swiss albino mouse after 0.5 hrs; assay type: toxicity, organism-based; conditions: in vivo; how it was run: as §2
Mus musculus [9] = experiment: Anticonvulsant activity in ip dosed Swiss albino mouse assessed as inhibition of PTZ-induced motor impairment; assay type: functional
Mus musculus [10] = experiment: Anticonvulsant activity in ip dosed Swiss albino mouse assessed as inhibition of maximum electric shock-induced motor impairment; assay type: functional
Mus musculus [11] = experiment: Anticonvulsant activity in ip dosed Swiss albino mouse assessed as inhibition of PTZ-induced motor impairment after 0.5 hrs; assay type: functional; conditions: read-out: MED
How it was run: (§3)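 Albino mice of either sex (25–30 g), 6 per group, dosed i.p. in polyethylene glycol at 30, 100 or 300 mg/kg. Subcutaneous pentylenetetrazole was given at 0.5 h or 4.0 h, and mice were watched for 30 min. Protection meant no threshold seizure (single clonic spasm episode of at least 5 s). The value is the minimum dose protecting half or more.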

Mus musculus [12] = experiment: Anticonvulsant activity in ip dosed Swiss albino mouse assessed as inhibition of PTZ-induced motor impairment after 4 hrs; assay type: functional; conditions: read-out: MED; how it was run: as §3
Mus musculus [13] = experiment: Anticonvulsant activity in Swiss albino mouse assessed as inhibition of maximum electric shock-induced motor impairment at 300 mg/kg, ip after 4 hrs; assay type: functional, organism-based; parameters: dose 300 mg/kg
How it was run: (§4)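 Albino mice of either sex (25–30 g), 6 per group, given drug i.p. in polyethylene glycol at 30, 100 and 300 mg/kg. Maximal electroshock was applied at 0.5 h and 4.0 h. Protection meant abolition of hind limb tonic extension.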

Mus musculus [14] = experiment: Anticonvulsant activity in Swiss albino mouse assessed as inhibition of maximum electric shock-induced motor impairment at 300 mg/kg, ip after 0.5 hrs; assay type: functional, organism-based; parameters: dose 300 mg/kg; how it was run: as §4
Mus musculus [15] = experiment: Anticonvulsant activity in po dosed Swiss albino mouse assessed as inhibition of maximum electric shock-induced motor impairment after 2 hrs; assay type: functional
How it was run: (§5)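 Phase IV: same procedure as i.p. phase II (MES protection, or rotorod failure for at least 1 min per trial), but drugs were given orally. Groups of 10 albino mice got a dose range yielding at least three points within 10–90% effect. ED50 or TD50 was read at the indicated time via Litchfield–Wilcoxon.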

Mus musculus [16] = species on record: Mus musculus; experiment: Ratio of HD50 for hypnotic activity in Swiss albino mouse to ED50 for inhibition of maximal electroshock-induced seizures Swiss albino mouse; assay type: functional
How it was run: (§6)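 Ratio of HD50 to i.p. ED50 (scPTZ or MES). HD50, in mg/kg, came from loss of righting reflex in i.p.-dosed albino mice, with a dose range analysed as for phase II ED50.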

Mus musculus [17] = species on record: Mus musculus; experiment: Protective index, ratio of TD50 for neurotoxicity in Swiss albino mouse to ED50 for inhibition of PTZ-induced motor impairment Swiss albino mouse; assay type: functional
Mus musculus [18] = species on record: Mus musculus; experiment: Ratio of HD50 for hypnotic activity in Swiss albino mouse to ED50 for inhibition of PTZ-induced motor impairment Swiss albino mouse; assay type: functional; how it was run: as §6
[19] = Neurotoxicity in po dosed Swiss albino mouse after 2 hrs; assay type: toxicity, organism-based; conditions: in vivo; how it was run: as §5
Mus musculus [20] = experiment: Sedative-hypnotic activity in ip dosed Swiss albino mouse after 24 hrs; assay type: organism-based; conditions: in vivo
Mus musculus [21] = experiment: Protective index, ratio of TD50 for neurotoxicity in po dosed Swiss albino mouse to ED50 for inhibition of maximal electroshock-induced seizures po dosed Swiss albino mouse; assay type: functional
Mus musculus [22] = species on record: Mus musculus; experiment: Protective index, ratio of TD50 for neurotoxicity in Swiss albino mouse to ED50 for inhibition of maximal electroshock-induced seizures Swiss albino mouse; assay type: functional
[23] = Neurotoxicity in ip dosed Swiss albino mouse; assay type: toxicity, organism-based; conditions: in vivo
[24] = Toxicity in ip dosed Swiss albino mouse after 24 hrs; assay type: organism-based; conditions: in vivo
How it was run: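 Albino mice of either sex (25–30 g), in groups of 10, received a range of i.p. doses in polyethylene glycol until at least three points fell within 10–90% effect. Mortality was scored 24 h after injection.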

Row | SMILES | minimal effective dose (Mus musculus [1]) | Activity (Mus musculus [2]) | minimal effective dose (Mus musculus [3]) | inhibition (Mus musculus [4]) | inhibition (Mus musculus [5]) | MTD at 4 h [6] | Activity (Mus musculus [7]) | MTD at 0.5 h [8] | minimal effective dose (Mus musculus [11]) | minimal effective dose (Mus musculus [12]) | further results
1 | Cc1ccc(-n2c(Nc3nc(-c4ccc(Cl)cc4)cs3)n[nH]c2=S)cc1 | 300 mg/kg | Non-toxic | 300 mg/kg | inactive | inactive | 300 mg/kg | – | – | – | – | –
2 | COc1ccc(-n2c(Nc3nc(-c4ccc(Br)cc4)cs3)n[nH]c2=S)cc1 | 300 mg/kg | Non-toxic | 300 mg/kg | inactive | inactive | – | Non-toxic | – | – | – | –
3 | CCC1(c2ccccc2)C(=O)NC(=O)NC1=O [PHENOBARBITAL] | 30 mg/kg | – | 100 mg/kg | – | – | 300 mg/kg | – | 100 mg/kg | – | – | ED50 (Mus musculus [9]): 13.2 mg/kg; ED50 (Mus musculus [10]): 21.8 mg/kg
4 | Cc1ccc(-n2c(Nc3nc(-c4ccc([N+](=O)[O-])cc4)cs3)n[nH]c2=S)cc1 | 300 mg/kg | – | 100 mg/kg | inactive | – | 100 mg/kg | – | 100 mg/kg | 300 mg/kg | – | –
5 | COc1ccccc1-n1c(Nc2nc(-c3ccc(Cl)cc3)cs2)n[nH]c1=S | 100 mg/kg | – | 100 mg/kg | inactive | – | – | Non-toxic | 300 mg/kg | 100 mg/kg | – | –
6 | Cc1ccccc1-n1c(Nc2nc(-c3ccc([N+](=O)[O-])cc3)cs2)n[nH]c1=S | 100 mg/kg | – | 100 mg/kg | – | – | 100 mg/kg | – | 300 mg/kg | 100 mg/kg | 300 mg/kg | –
7 | CCC1(C)CC(=O)NC1=O (centres undefined) [ETHOSUXIMIDE] | – | Non-toxic | – | – | inactive | – | Non-toxic | – | 100 mg/kg | 300 mg/kg | inhibition (Mus musculus [13]): inactive; inhibition (Mus musculus [14]): inactive
8 | COc1ccccc1-n1c(Nc2nc(-c3ccc([N+](=O)[O-])cc3)cs2)n[nH]c1=S | 100 mg/kg | – | 100 mg/kg | inactive | inactive | 300 mg/kg | – | 100 mg/kg | – | – | –
9 | S=c1[nH]nc(Nc2nc(-c3ccccc3)cs2)n1-c1ccccc1 | – | Non-toxic | 300 mg/kg | – | inactive | 300 mg/kg | – | – | – | 300 mg/kg | inhibition (Mus musculus [13]): inactive
10 | S=c1[nH]nc(Nc2nc(-c3ccc(Br)cc3)cs2)n1-c1ccccc1 | 300 mg/kg | Non-toxic | – | inactive | inactive | 300 mg/kg | – | – | – | – | –
11 | Cc1ccccc1-n1c(Nc2nc(-c3ccc(Br)cc3)cs2)n[nH]c1=S | 30 mg/kg | Non-toxic | 30 mg/kg | – | – | – | Non-toxic | – | 100 mg/kg | 300 mg/kg | ED50 (Mus musculus [15]): 49.9 mg/kg; Ratio (Mus musculus [16]): 47.16; Ratio TD50/ED50 (Mus musculus [17]): 8.3; Ratio (Mus musculus [18]): 7.74; TD50 at 2 h [19]: 884 mg/kg; HD50 (Mus musculus [20]): 632 mg/kg; Ratio TD50/ED50 (Mus musculus [21]): 17.7; ED50 (Mus musculus [9]): 81.6 mg/kg; Ratio TD50/ED50 (Mus musculus [22]): 51; TD50 [23]: 684 mg/kg; LD50 at 24 h [24]: 834 mg/kg; ED50 (Mus musculus [10]): 13.4 mg/kg
12 | COc1ccc(-n2c(Nc3nc(-c4ccccc4)cs3)n[nH]c2=S)cc1 | 100 mg/kg | Non-toxic | 100 mg/kg | – | inactive | – | Non-toxic | – | – | 300 mg/kg | –
